{"source": "ChEMBL document CHEMBL1127826", "about": "“Inhibitors of acyl-CoA:cholesterol acyltransferase (ACAT). 7. Development of a series of substituted N-phenyl-N'-[(1-phenylcyclopentyl)methyl]ureas with enhanced hypocholesterolemic activity” (J Med Chem, 1994)", "key": {"Rattus norvegicus [1]": {"tested_on": "Rattus norvegicus", "assay": "Compound was evaluated in experiment 1 for Total cholesterol at 1.0 (mg/kg) dose", "format": "functional", "parameters": "unit not given beside the values", "procedure,_shortened": "(§1)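 Chronic model in male Sprague-Dawley rats (200-225 g). Rats were fed chow with peanut oil 5.5%, cholesterol 1.5% and cholic acid ad libitum for 2 weeks. Test article was given by gavage once daily (morning) in the second week, as a CMC/Tween aqueous suspension. Blood was taken by cardiac puncture under ether 24 h after the last dose. Plasma total, HDL and nonHDL cholesterol were measured with an Abbott VP analyzer using dextran sulfate precipitation, reported as mg/dL and % change from control. Controls were cholesterol-fed rats and rats switched to chow in week 2.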"}, "Rattus norvegicus [2]": {"tested_on": "Rattus norvegicus", "assay": "Compound was evaluated in experiment 1 for Change in High density lipoproteins at 10 (mg/kg) dose", "format": "functional", "procedure,_shortened": "as §1"}, "Rattus norvegicus [3]": {"tested_on": "Rattus norvegicus", "assay": "Compound was evaluated in experiment 1 for Change in High density lipoproteins at 1.0 (mg/kg) dose", "format": "functional", "procedure,_shortened": "as §1"}, "Rattus norvegicus [4]": {"tested_on": "Rattus norvegicus", "assay": "Compound was evaluated in experiment 1 for High density lipoproteins at 1.0 (mg/kg) dose", "format": "functional", "procedure,_shortened": "as §1"}, "Rattus norvegicus [5]": {"tested_on": "Rattus norvegicus", "assay": "Compound was evaluated in experiment 1 for change in non High density lipoprotein at the doses at 3.0 (mg/kg) dose", "format": "functional", "procedure,_shortened": "as §1"}, "Rattus norvegicus [6]": {"tested_on": "Rattus norvegicus", "assay": "Compound was evaluated in experiment 1 for Total cholesterol at 0.3 (mg/kg) dose", "format": "functional", "parameters": "unit not given beside the values", "procedure,_shortened": "as §1"}, "Rattus norvegicus [7]": {"tested_on": "Rattus norvegicus", "assay": "Compound was evaluated in experiment 1 for Change in High density lipoproteins at 3.0 (mg/kg) dose", "format": "functional", "procedure,_shortened": "as §1"}, "Rattus norvegicus [8]": {"tested_on": "Rattus norvegicus", "assay": "Compound was evaluated in experiment 1 for Change in total cholesterol at 3.0 (mg/kg) dose", "format": "functional", "procedure,_shortened": "as §1"}, "Rattus norvegicus [9]": {"organism": "Rattus norvegicus", "assay": "Percent change in total cholesterol in peanut oil (5.5%)-, cholic acid (0.3%)-, Cholesterol (1.5%)-fed rats after a single dose.", "format": "functional", "procedure,_shortened": "(§2)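 Male Sprague-Dawley rats (200-225 g), n=5-7/group, given a single oral dose at 4 p.m. as a suspension in 1.5% CMC/0.2% Tween-20 in water (50 mg/kg); controls received vehicle alone. The rats then had free access to chow with peanut oil, cholesterol and cholic acid. At 8 a.m. next day they were bled by cardiac puncture under ether, and serum total cholesterol was measured as % change versus controls (unpaired two-tailed t-test).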"}, "Rattus norvegicus [10]": {"tested_on": "Rattus norvegicus", "assay": "Compound was evaluated in experiment 1 for non High density lipoproteins at 0.3 (mg/kg) dose", "format": "functional", "procedure,_shortened": "as §1"}, "Rattus norvegicus [11]": {"tested_on": "Rattus norvegicus", "assay": "Compound was evaluated in experiment 1 for change in non High density lipoprotein at the doses at 1.0 (mg/kg) dose", "format": "functional", "procedure,_shortened": "as §1"}, "Rattus norvegicus [12]": {"tested_on": "Rattus norvegicus", "assay": "Compound was evaluated in experiment 1 for change in non High density lipoprotein at the doses at 0.3 (mg/kg) dose", "format": "functional", "procedure,_shortened": "as §1"}, "[13]": {"target": "T1, Acyl-CoA:cholesterol acyltransferase (Oryctolagus cuniculus, UniProt Q95214)", "T1 sequence (Q95214 whole entry)": "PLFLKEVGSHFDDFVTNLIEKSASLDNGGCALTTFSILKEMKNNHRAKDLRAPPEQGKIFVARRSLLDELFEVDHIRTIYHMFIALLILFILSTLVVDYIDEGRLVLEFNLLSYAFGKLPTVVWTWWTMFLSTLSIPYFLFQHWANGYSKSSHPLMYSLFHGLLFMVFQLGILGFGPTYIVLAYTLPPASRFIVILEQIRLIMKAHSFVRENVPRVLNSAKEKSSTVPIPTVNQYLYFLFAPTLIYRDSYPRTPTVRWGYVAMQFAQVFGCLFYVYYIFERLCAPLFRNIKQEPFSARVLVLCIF", "assay": "Tested for in vitro inhibition against Acyl coenzyme A:cholesterol acyltransferase of intestinal microsomes in cholesterol-fed rabbits", "parameters": "species or system Microsome", "procedure,_shortened": "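Microsomes were prepared from intestine of cholesterol-fed rabbits. ACAT activity was measured using [1-14C]oleoyl-CoA as substrate. Each determination was run in triplicate.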"}, "Rattus norvegicus [14]": {"tested_on": "Rattus norvegicus", "assay": "Compound was evaluated in experiment 1 for Change in total cholesterol at 10 (mg/kg) dose", "format": "functional", "procedure,_shortened": "as §1"}, "Rattus norvegicus [15]": {"tested_on": "Rattus norvegicus", "assay": "Compound was evaluated in experiment 1 for High density lipoproteins at 3.0 (mg/kg) dose", "format": "functional", "procedure,_shortened": "as §1"}, "Rattus norvegicus [16]": {"tested_on": "Rattus norvegicus", "assay": "Compound was evaluated in experiment 1 for change in non High density lipoprotein at the doses at 10 (mg/kg) dose", "format": "functional", "procedure,_shortened": "as §1"}, "Rattus norvegicus [17]": {"tested_on": "Rattus norvegicus", "assay": "Compound was evaluated in experiment 1 for Change in total cholesterol at 0.3 (mg/kg) dose", "format": "functional", "procedure,_shortened": "as §1"}, "Rattus norvegicus [18]": {"tested_on": "Rattus norvegicus", "assay": "Compound was evaluated in experiment 1 for non High density lipoproteins at 1.0 (mg/kg) dose", "format": "functional", "procedure,_shortened": "as §1"}, "Rattus norvegicus [19]": {"tested_on": "Rattus norvegicus", "assay": "Compound was evaluated in experiment 1 for High density lipoproteins at 0.3 (mg/kg) dose", "format": "functional", "procedure,_shortened": "as §1"}, "Rattus norvegicus [20]": {"tested_on": "Rattus norvegicus", "assay": "Compound was evaluated in experiment 1 for non High density lipoproteins at 3.0(mg/kg) dose", "format": "functional", "procedure,_shortened": "as §1"}, "Rattus norvegicus [21]": {"tested_on": "Rattus norvegicus", "assay": "Compound was evaluated in experiment 1 for non High density lipoproteins at 10 (mg/kg) dose", "format": "functional", "procedure,_shortened": "as §1"}, "Rattus norvegicus [22]": {"tested_on": "Rattus norvegicus", "assay": "Compound was evaluated in experiment 1 for Change in total cholesterol at 1.0 (mg/kg) dose", "format": "functional", "procedure,_shortened": "as §1"}, "Rattus norvegicus [23]": {"tested_on": "Rattus norvegicus", "assay": "Compound was evaluated in experiment 1 for Total cholesterol at 10 (mg/kg) dose", "format": "functional", "parameters": "unit not given beside the values", "procedure,_shortened": "as §1"}, "Rattus norvegicus [24]": {"tested_on": "Rattus norvegicus", "assay": "Compound was evaluated in experiment 1 for Total cholesterol at 3.0 (mg/kg) dose", "format": "functional", "parameters": "unit not given beside the values", "procedure,_shortened": "as §1"}, "Rattus norvegicus [25]": {"tested_on": "Rattus norvegicus", "assay": "Compound was evaluated in experiment 1 for Change in High density lipoproteins at 0.3 (mg/kg) dose", "format": "functional", "procedure,_shortened": "as §1"}, "[26]": {"assay": "Compound was evaluated for the distribution coefficient at pH 7.4", "format": "physicochemical", "details": "octanol/water"}, "Rattus norvegicus [27]": {"tested_on": "Rattus norvegicus", "assay": "Compound was evaluated for the percentage change in total cholesterol in peanut oil (5.5%)-cholic acid (0.3%)-cholesterol (1.5%)-fed rats at 30 mg/kg", "format": "functional"}, "Rattus norvegicus [28]": {"tested_on": "Rattus norvegicus", "assay": "Compound was evaluated in experiment 1 for High density lipoproteins at 10 (mg/kg) dose", "format": "functional", "procedure,_shortened": "as §1"}, "Rattus norvegicus [29]": {"tested_on": "Rattus norvegicus", "assay": "Compound was evaluated for % reduction in plasma cholesterol in cholesterol fed rats at a dose of 25 mg/kg", "format": "functional", "procedure,_shortened": "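Male Sprague-Dawley rats on a cholesterol-enriched diet. Dosing was either by gavage as a suspension in 1.5% carboxymethylcellulose/0.2% Tween-20 in water or in oleic acid, or given as a diet admixture. Result is % reduction in plasma cholesterol versus untreated controls given the same mode and vehicle. Significance threshold p < 0.05.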"}, "[30]": {"assay": "Solubility at pH 4.0", "format": "physicochemical", "details": "buffer"}, "[31]": {"assay": "Solubility at pH 7.4", "format": "physicochemical", "details": "buffer"}, "Rattus norvegicus [32]": {"organism": "Rattus norvegicus", "assay": "Percent change in total cholesterol in peanut oil (5.5%) - cholic acid (0.3%) - Cholesterol (1.5%) fed rates after a single dose", "format": "functional", "procedure,_shortened": "as §2"}, "[33]": {"assay": "Solubility at 0.1 N HCl", "format": "physicochemical", "details": "read-out: S"}}, "note": "pIC50: −log10 of the molar value."}
{"compound": "CCCCN(CCCC)Cc1cccc(C2(CNC(=O)Nc3c(C(C)C)cccc3C(C)C)CCCC2)c1", "values": [{"measurement": "TC", "setting": "Rattus norvegicus [1]", "result": 276}, {"measurement": "Change HDL -C", "setting": "Rattus norvegicus [2]", "result": -21, "unit": "%"}, {"measurement": "Change HDL -C", "setting": "Rattus norvegicus [3]", "result": -16, "unit": "%"}, {"measurement": "HDL-C", "setting": "Rattus norvegicus [4]", "result": 10}, {"measurement": "Change non HDL-C", "setting": "Rattus norvegicus [5]", "result": -36, "unit": "%"}, {"measurement": "TC", "setting": "Rattus norvegicus [6]", "result": 271}, {"measurement": "Change HDL -C", "setting": "Rattus norvegicus [7]", "result": 8, "unit": "%"}, {"measurement": "Change TC", "setting": "Rattus norvegicus [8]", "result": -34, "unit": "%"}, {"measurement": "Delta TC", "setting": "Rattus norvegicus [9]", "result": -25, "unit": "%"}, {"measurement": "Non-HDL-C", "setting": "Rattus norvegicus [10]", "result": 258}, {"measurement": "Change non HDL-C", "setting": "Rattus norvegicus [11]", "result": -12, "unit": "%"}, {"measurement": "Change non HDL-C", "setting": "Rattus norvegicus [12]", "result": -15, "unit": "%"}, {"measurement": "pIC50", "setting": "[13]", "result": 7.80}, {"measurement": "Change TC", "setting": "Rattus norvegicus [14]", "result": -4, "unit": "%"}, {"measurement": "HDL-C", "setting": "Rattus norvegicus [15]", "result": 12}, {"measurement": "Change non HDL-C", "setting": "Rattus norvegicus [16]", "result": -3, "unit": "%"}, {"measurement": "Change TC", "setting": "Rattus norvegicus [17]", "result": -14, "unit": "%"}, {"measurement": "Non-HDL-C", "setting": "Rattus norvegicus [18]", "result": 266}, {"measurement": "HDL-C", "setting": "Rattus norvegicus [19]", "result": 12}, {"measurement": "Non-HDL-C", "setting": "Rattus norvegicus [20]", "result": 194}, {"measurement": "Non-HDL-C", "setting": "Rattus norvegicus [21]", "result": 293}, {"measurement": "Change TC", "setting": "Rattus norvegicus [22]", "result": -12, "unit": "%"}, {"measurement": "TC", "setting": "Rattus norvegicus [23]", "result": 302}, {"measurement": "TC", "setting": "Rattus norvegicus [24]", "result": 206}, {"measurement": "Change HDL -C", "setting": "Rattus norvegicus [25]", "result": 16, "unit": "%"}, {"measurement": "logD", "setting": "[26]; read-out: logD", "result": 6.05}, {"measurement": "Delta TC", "setting": "Rattus norvegicus [27]", "result": -63, "unit": "%"}, {"measurement": "HDL-C", "setting": "Rattus norvegicus [28]", "result": 9}]}
{"compound": "CC(C)c1cccc(C(C)C)c1NC(=O)NCC1(c2ccccc2)CCCC1", "values": [{"measurement": "Reduction", "setting": "Rattus norvegicus [29]", "result": 59, "unit": "%"}, {"measurement": "solubility", "setting": "[30]", "result": "< 1", "unit": "µg/mL"}, {"measurement": "solubility", "setting": "[31]", "result": "< 1", "unit": "µg/mL"}, {"measurement": "Delta TC", "setting": "Rattus norvegicus [32]", "result": -38, "unit": "%"}, {"measurement": "logD", "setting": "[26]", "result": 5.16}, {"measurement": "solubility", "setting": "[33]", "result": "< 1", "unit": "µg/mL"}]}
